Assay results as given in ChEMBL document CHEMBL1147762, “A new chemical tool for exploring the physiological function of the PDE2 isozyme” (Bioorg Med Chem Lett, 2006).
Values after ≈ are worked out from the molar mass of the structure shown.

Tests used:
[1] = molecular target: Sodium-dependent dopamine transporter (Homo sapiens) (UniProt Q01959); assay: Activity against dopamine uptake at 10 uM
[2] = molecular target: Serine/threonine-protein kinase Sgk1 (Homo sapiens) (UniProt O00141); assay: Inhibition of SGK at 10 uM
Sequence of Serine/threonine-protein kinase Sgk1 (Homo sapiens) (O00141 whole entry): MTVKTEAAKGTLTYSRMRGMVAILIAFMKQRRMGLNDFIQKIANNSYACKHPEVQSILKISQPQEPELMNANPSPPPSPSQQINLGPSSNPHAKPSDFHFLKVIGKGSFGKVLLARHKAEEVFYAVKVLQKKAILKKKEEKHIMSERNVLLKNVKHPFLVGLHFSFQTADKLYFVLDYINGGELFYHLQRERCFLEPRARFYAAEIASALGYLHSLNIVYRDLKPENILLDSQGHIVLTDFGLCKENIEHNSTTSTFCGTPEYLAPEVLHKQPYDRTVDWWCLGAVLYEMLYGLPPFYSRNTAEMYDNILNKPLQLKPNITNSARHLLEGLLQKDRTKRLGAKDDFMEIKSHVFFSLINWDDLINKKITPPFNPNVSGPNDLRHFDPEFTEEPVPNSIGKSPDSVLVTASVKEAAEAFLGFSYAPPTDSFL

[3] = molecular target: MAP kinase-activated protein kinase 2 (Homo sapiens) (UniProt P49137); assay: Inhibition of MAPKAPK2 at 10 uM
[4] = molecular target: 5-hydroxytryptamine receptor 2A (Homo sapiens) (UniProt P28223); assay: Percentage binding to serotonin 5HT2A at 10 uM
Sequence of 5-hydroxytryptamine receptor 2A (Homo sapiens) (P28223 whole entry): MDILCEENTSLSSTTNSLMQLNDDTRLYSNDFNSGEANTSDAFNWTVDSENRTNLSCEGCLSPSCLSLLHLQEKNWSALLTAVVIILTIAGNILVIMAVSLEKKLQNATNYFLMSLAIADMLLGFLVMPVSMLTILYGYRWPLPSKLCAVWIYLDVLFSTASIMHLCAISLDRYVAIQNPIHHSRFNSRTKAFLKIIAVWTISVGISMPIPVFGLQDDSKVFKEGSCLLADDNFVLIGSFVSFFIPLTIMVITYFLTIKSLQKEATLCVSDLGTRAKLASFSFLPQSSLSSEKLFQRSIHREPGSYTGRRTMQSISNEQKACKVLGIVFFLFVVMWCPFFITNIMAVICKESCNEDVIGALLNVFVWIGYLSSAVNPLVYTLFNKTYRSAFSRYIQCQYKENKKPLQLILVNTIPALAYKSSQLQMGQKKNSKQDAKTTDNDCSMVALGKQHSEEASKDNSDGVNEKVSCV

[5] = molecular target: Serine/threonine-protein kinase Chk1 (Homo sapiens) (UniProt O14757); assay: Inhibition of CHK1 at 10 uM
[6] = molecular target: Histamine H3 receptor (Homo sapiens) (UniProt Q9Y5N1); assay: Percentage binding to histamine H3 at 10 uM
Sequence of Histamine H3 receptor (Homo sapiens) (Q9Y5N1 whole entry): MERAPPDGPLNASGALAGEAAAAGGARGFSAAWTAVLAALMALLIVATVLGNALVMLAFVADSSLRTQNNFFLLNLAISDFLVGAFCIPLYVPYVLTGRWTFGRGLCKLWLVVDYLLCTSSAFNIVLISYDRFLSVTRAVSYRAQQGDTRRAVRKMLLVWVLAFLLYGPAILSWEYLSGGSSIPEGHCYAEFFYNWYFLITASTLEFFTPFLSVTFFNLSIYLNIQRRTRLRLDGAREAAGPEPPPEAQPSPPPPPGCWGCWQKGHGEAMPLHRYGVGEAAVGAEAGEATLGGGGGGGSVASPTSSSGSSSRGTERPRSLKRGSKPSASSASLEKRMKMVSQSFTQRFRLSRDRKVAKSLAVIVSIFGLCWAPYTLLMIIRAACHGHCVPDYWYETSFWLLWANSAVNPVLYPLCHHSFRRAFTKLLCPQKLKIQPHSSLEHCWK

[7] = molecular target: 3',5'-cyclic-AMP phosphodiesterase 4D (Homo sapiens, UniProt Q08499); assay: Inhibitory activity against PDE4D by scintillation proximity assay
Sequence of 3',5'-cyclic-AMP phosphodiesterase 4D (Q08499 whole entry): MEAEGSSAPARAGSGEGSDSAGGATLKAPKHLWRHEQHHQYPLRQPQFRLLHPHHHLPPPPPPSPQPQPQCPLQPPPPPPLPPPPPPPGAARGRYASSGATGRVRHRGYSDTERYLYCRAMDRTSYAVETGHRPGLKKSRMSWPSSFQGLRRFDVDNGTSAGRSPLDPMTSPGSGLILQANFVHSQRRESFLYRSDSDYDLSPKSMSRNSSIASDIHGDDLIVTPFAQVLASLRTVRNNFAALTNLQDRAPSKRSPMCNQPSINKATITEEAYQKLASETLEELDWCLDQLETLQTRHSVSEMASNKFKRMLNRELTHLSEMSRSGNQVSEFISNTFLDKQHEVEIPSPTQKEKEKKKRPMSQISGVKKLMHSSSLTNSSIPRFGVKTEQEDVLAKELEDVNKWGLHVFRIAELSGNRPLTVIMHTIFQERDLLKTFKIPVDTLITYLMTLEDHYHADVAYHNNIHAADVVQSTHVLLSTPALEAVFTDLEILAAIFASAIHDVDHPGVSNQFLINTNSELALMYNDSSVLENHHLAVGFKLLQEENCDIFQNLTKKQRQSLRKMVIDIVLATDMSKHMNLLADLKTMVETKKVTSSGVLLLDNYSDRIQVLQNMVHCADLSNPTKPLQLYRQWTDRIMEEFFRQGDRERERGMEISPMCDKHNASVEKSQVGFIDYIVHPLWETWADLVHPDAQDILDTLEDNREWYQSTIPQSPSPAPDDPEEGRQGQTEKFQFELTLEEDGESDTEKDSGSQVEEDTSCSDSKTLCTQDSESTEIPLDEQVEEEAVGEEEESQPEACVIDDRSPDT
Summary of the method: (§1)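 Scintillation proximity assay for phosphodiesterase inhibition. Enzyme is used at a concentration within the linear range, and its KM was measured. Final substrate concentration is 1 µM, below one-third of KM, so IC50 approximates Ki. Results are means of n experiments with standard deviation.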

[8] = molecular target: D(2) dopamine receptor (Homo sapiens) (UniProt P14416); assay: Percentage binding to dopamine D2 at 10 uM
[9] = molecular target: Muscarinic acetylcholine receptor M2 (Homo sapiens) (UniProt P08172); assay: Percentage binding to muscarinic M2 at 10 uM
Sequence of Muscarinic acetylcholine receptor M2 (Homo sapiens) (P08172 whole entry): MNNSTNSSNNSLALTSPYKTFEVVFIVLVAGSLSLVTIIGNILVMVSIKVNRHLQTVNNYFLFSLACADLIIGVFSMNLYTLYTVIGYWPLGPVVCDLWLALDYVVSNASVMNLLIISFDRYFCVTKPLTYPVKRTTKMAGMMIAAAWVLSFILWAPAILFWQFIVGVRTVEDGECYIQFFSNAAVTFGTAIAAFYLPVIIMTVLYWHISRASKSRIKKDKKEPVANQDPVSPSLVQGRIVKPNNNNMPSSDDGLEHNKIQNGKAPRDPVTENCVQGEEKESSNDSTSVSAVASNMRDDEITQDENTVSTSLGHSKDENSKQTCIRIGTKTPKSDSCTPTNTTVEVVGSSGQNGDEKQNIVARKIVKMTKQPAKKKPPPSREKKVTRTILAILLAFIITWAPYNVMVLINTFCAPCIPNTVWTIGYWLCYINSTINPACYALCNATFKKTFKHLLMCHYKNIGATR

[10] = molecular target: Protein kinase C alpha type (Homo sapiens) (UniProt P17252); assay: Inhibition of PKCalpha at 10 uM
[11] = Turbidimetric solubility at pH 7; format: ADME, organism-based, Homo sapiens
[12] = molecular target: Mitogen-activated protein kinase 8 (Homo sapiens) (UniProt P45983); assay: Inhibition of JNK1a1 at 10 uM
[13] = molecular target: Mitogen-activated protein kinase 13 (Homo sapiens) (UniProt O15264); assay: Inhibition of SAPK4 at 10 uM
[14] = molecular target: Kappa-type opioid receptor (Homo sapiens) (UniProt P41145); assay: Percentage binding to opioid kappa at 10 uM
Sequence of Kappa-type opioid receptor (Homo sapiens) (P41145 whole entry): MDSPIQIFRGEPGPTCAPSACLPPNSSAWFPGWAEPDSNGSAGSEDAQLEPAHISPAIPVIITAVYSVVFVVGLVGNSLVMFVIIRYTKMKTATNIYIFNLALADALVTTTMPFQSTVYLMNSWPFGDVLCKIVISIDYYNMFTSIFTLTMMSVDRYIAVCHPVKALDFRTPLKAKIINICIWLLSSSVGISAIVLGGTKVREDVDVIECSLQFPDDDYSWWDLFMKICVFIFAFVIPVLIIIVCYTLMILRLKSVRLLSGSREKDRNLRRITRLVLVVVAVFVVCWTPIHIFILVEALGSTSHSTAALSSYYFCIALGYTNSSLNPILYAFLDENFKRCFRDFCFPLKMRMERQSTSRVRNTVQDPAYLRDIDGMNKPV

[15] = molecular target: Glucocorticoid receptor (Homo sapiens) (UniProt P04150); assay: Percentage binding to glucocorticord receptor at 10 uM
[16] = molecular target: Ribosomal protein S6 kinase (P70S6K) (Homo sapiens) (UniProt Q9UBS0+P23443); assay: Inhibition of p70S6K at 10 uM; format: protein-complex assay
[17] = molecular target: Muscarinic acetylcholine receptor M1 (Homo sapiens) (UniProt P11229); assay: Percentage binding to muscarinic M1 at 10 uM
Sequence of Muscarinic acetylcholine receptor M1 (Homo sapiens) (P11229 whole entry): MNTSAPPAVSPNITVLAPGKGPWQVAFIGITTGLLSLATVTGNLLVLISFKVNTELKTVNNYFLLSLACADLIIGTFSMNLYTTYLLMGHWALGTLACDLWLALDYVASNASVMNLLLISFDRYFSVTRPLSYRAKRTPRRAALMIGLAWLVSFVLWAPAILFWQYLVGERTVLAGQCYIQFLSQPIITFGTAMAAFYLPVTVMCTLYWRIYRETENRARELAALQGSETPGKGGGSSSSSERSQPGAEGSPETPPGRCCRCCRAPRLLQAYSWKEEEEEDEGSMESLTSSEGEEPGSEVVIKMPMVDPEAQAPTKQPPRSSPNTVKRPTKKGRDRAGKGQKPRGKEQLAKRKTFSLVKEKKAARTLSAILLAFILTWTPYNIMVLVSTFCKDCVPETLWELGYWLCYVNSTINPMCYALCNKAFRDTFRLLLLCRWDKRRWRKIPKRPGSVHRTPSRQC

[18] = molecular target: Acetylcholine receptor; alpha1/beta1/delta/gamma (Homo sapiens) (UniProt P02708+P07510+P11230+Q07001); assay: Percentage binding to muscle NACHR at 10 uM; format: tissue-based; settings: Muscle tissue
[19] = molecular target: Mitogen-activated protein kinase 11 (Homo sapiens) (UniProt Q15759); assay: Inhibition of SAPK2b at 10 uM
Sequence of Mitogen-activated protein kinase 11 (Homo sapiens) (Q15759 whole entry): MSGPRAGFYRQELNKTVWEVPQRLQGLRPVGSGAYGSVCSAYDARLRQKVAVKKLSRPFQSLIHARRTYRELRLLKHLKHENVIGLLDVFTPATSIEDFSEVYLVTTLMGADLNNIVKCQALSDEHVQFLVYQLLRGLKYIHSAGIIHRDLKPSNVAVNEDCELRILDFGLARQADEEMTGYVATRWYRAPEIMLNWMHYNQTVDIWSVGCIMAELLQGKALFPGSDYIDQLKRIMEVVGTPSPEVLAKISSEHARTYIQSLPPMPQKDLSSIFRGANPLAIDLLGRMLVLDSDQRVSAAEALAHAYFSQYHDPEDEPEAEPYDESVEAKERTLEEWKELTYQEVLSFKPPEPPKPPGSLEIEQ

[20] = Clearance in rat; format: ADME, organism-based; settings: Sprague-Dawley, in vivo
Summary of the method: (§2)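 Sprague–Dawley rats were dosed intravenously at 1 mg/kg in EtOH:PEG 400:H2O (1:4:5) and orally at 30 mg/kg in 0.5% methylcellulose.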

[21] = Percentage binding to GABA at 10 uM
Summary of the method: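 Single-concentration screen within a panel of 54 receptors and ion channels, measuring binding or interaction at each target.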

[22] = molecular target: Ribosomal protein S6 kinase alpha-5 (Homo sapiens) (UniProt O75582); assay: Inhibition of MSK1 at 10 uM
[23] = molecular target: Adrenergic receptor alpha-2 (Homo sapiens) (UniProt P08913+P18825+P18089); assay: Percentage binding to adrenergic alpha-2 receptor at 10 uM; format: protein assay
[24] = molecular target: Adenosine receptor A1 (Homo sapiens) (UniProt P30542); assay: Percentage binding to adenosine A1 receptor at 10 uM
[25] = molecular target: Sodium-dependent serotonin transporter (Homo sapiens) (UniProt P31645); assay: Activity against serotonin uptake at 10 uM
[26] = molecular target: Muscarinic acetylcholine receptor M4 (Homo sapiens) (UniProt P08173); assay: Percentage binding to muscarinic M4 at 10 uM
[27] = Tmax in rat; format: ADME, organism-based; settings: Sprague-Dawley, in vivo
[28] = molecular target: High affinity cGMP-specific 3',5'-cyclic phosphodiesterase 9A (Homo sapiens, UniProt O76083); assay: Inhibitory activity against PDE9 by scintillation proximity assay; summary of the method: as §1
[29] = molecular target: Thyroid hormone receptor (Homo sapiens) (UniProt P10827+P10828); assay: Percentage binding to thyroid hormone receptor at 10 uM; format: protein-complex assay
[30] = molecular target: Platelet-activating factor receptor (Homo sapiens) (UniProt P25105); assay: Percentage binding to PAF at 10 uM
Sequence of Platelet-activating factor receptor (Homo sapiens) (P25105 whole entry): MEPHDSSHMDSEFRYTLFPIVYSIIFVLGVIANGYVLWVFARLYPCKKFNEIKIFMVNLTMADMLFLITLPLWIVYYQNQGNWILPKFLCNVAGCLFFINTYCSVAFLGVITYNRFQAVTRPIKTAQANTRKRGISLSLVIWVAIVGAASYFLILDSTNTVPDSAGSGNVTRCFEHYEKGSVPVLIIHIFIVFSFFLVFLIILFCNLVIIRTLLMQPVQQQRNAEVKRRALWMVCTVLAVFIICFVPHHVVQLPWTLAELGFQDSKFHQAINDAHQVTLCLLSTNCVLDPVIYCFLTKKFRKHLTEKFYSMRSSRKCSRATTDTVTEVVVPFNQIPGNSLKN

[31] = molecular target: Cyclooxygenase (Homo sapiens) (UniProt P35354+P23219); assay: Inhibition of COX at 10 uM; format: protein assay
[32] = molecular target: Mitogen-activated protein kinase 12 (Homo sapiens) (UniProt P53778); assay: Inhibition of SAPK3 at 10 uM
[33] = molecular target: Glutamate receptor ionotropic AMPA (Homo sapiens) (UniProt P48058+P42263+P42262+P42261); assay: Percentage binding to AMPA at 10 uM; format: protein-complex assay
[34] = molecular target: 3',5'-cyclic-AMP phosphodiesterase 4C (Homo sapiens, UniProt Q08493); assay: Inhibitory activity against PDE4C by scintillation proximity assay; summary of the method: as §1
[35] = molecular target: Substance-P receptor (Homo sapiens) (UniProt P25103); assay: Percentage binding to neurokinin K1 at 10 uM
[36] = Cmax in rat; format: ADME, organism-based; settings: Sprague-Dawley, in vivo; summary of the method: as §2
[37] = molecular target: Vasopressin V2 receptor (Homo sapiens) (UniProt P30518); assay: Percentage binding to vasopressin V2 at 10 uM
Sequence of Vasopressin V2 receptor (Homo sapiens) (P30518 whole entry): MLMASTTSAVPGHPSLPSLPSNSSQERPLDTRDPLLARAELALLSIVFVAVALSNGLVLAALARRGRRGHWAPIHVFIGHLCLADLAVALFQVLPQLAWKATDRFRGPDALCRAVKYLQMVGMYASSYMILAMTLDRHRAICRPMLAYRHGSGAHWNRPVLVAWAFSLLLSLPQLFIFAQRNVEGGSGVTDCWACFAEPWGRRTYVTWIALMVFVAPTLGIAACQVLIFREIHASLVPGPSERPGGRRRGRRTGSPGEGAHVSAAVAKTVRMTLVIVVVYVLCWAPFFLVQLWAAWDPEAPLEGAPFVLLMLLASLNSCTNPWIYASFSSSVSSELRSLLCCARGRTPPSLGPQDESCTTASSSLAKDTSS

[38] = Half life in rat; format: ADME, organism-based; settings: Sprague-Dawley, in vivo; summary of the method: as §2
[39] = molecular target: cGMP-dependent 3',5'-cyclic phosphodiesterase (Homo sapiens, UniProt O00408); assay: Inhibitory activity against PDE2 by scintillation proximity assay
Summary of the method: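 Phosphodiesterase inhibition run as a scintillation proximity assay, with enzyme at a concentration in the linear range. Final substrate was 1 µM, below one-third of the enzyme K_M, so that IC50 approximates Ki. Values are means of n experiments with standard deviation.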

[40] = molecular target: B1 bradykinin receptor (Homo sapiens) (UniProt P46663); assay: Percentage binding to bradykinin B1 at 10 uM
Sequence of B1 bradykinin receptor (Homo sapiens) (P46663 whole entry): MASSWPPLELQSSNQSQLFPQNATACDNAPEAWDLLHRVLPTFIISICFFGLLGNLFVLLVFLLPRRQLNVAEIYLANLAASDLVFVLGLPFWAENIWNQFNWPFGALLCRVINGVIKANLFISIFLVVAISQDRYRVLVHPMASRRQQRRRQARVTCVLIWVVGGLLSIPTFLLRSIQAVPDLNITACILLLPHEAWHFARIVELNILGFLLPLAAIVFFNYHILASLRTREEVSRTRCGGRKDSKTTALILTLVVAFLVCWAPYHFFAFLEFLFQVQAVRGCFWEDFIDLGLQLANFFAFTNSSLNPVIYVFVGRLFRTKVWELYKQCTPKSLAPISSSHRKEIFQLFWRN

[41] = Basolateral Caco-2 cell membrane permeability; format: ADME, cell-based; settings: human
[42] = molecular target: Ribosomal protein S6 kinase alpha-1 (Homo sapiens) (UniProt Q15418); assay: Inhibition of RSK1 at 10 uM
[43] = molecular target: 3-phosphoinositide-dependent protein kinase 1 (Homo sapiens) (UniProt O15530); assay: Inhibition of PDK1 at 10 uM
[44] = molecular target: High affinity cAMP-specific and IBMX-insensitive 3',5'-cyclic phosphodiesterase 8A (Homo sapiens, UniProt O60658); assay: Inhibitory activity against PDE8A by scintillation proximity assay; summary of the method: as §1
[45] = molecular target: Sodium-dependent noradrenaline transporter (Homo sapiens) (UniProt P23975); assay: Activity against norepinephrine uptake at 10 uM

Which results are given for CN1C(=O)C(C(=O)Nc2nncs2)c2cc3occc3cc21 (stereo not given)?
Activity [1]: 11%; inhibition [2]: 0%; inhibition [3]: 8%; Activity [4]: 15%; inhibition [5]: 0%; Activity [6]: 0%; IC50 [7]: > 16 µM; Activity [8]: 12%; Activity [9]: 0%; inhibition [10]: 13%; solubility kinetic [11]: 55 µg/mL (≈ 175 µM); inhibition [12]: 0%; inhibition [13]: 13%; Activity [14]: 0%; Activity [15]: 0%; inhibition [16]: 23%; Activity [17]: 9%; Activity [18]: 0%; inhibition [19]: 5%; clearance [20]: 8.8 mL/min/kg; Activity [21]: 3%; inhibition [22]: 6%; Activity [23]: 16%; Activity [24]: 16%; Activity [25]: 0%; Activity [26]: 1%; Tmax [27]: 0.8 h; IC50 [28]: > 16 µM; Activity [29]: 0%; Activity [30]: 21%; inhibition [31]: 0%; inhibition [32]: 7%; Activity [33]: 20%; IC50 [34]: > 16 µM; Activity [35]: 0%; Cmax [36]: 8300 ng/mL; Activity [37]: 13%; half-life [38]: 1.6 h; IC50 [39]: 0.04 µM; Activity [40]: 0%; Papp [41]: 32 ×10⁻⁶ cm/s; inhibition [42]: 1%; inhibition [43]: 0%; IC50 [44]: > 16 µM; Activity [45]: 12%
